Results taken from publication PMC8637822 (RSC Chemical Biology, 2021).
Where a SMILES comes first, the peptide text is derived from it. Bridges are numbered along the chain shown (N, C = ends). [ ]: non-standard residue; d: D form. Bip = N[C@@H](Cc1ccc(-c2ccccc2)cc1)C(=O)O; NMeS = CN[C@@H](CO)C(=O)O

Key:
SJSA-1 cells [1] = assay: WST-1 cell proliferation assay in SJSA-1 cells; assay type: cell-based; settings: Homo sapiens, SJSA-1, 24 h, read-out: GI50 growth inhibition
Summary of the method: (§1)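 Cells were exposed for 24 h to varying concentrations of the synthesized macrocyclic peptide MDM2 inhibitors, and proliferation was read out by the WST-1 assay. The same test was run in MDM2-dependent SJSA-1 cells and in p53-mutant SW-480 cells, the latter as a control line. A small-molecule MDM2 inhibitor served as the positive control.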

SW-480 cells = assay: WST-1 cell proliferation assay in SW-480 cells; assay type: cell-based; settings: p53-mutant SW-480 cells, 24 hours
Summary of the method: as §1

MDM2 = MDM2 (Homo sapiens, UniProt Q00987); assay: TR-FRET competition; assay type: binding
SJSA-1 cells [2] = assay: SJSA-1 cellular assay; assay type: cell-based; settings: tested up to 30 μM
MDM4 = target: T1, MDM4 (Homo sapiens, UniProt O15151); assay: TR-FRET competition; assay type: binding; settings: His(96) of MDM2 replaced by proline in MDM4
T1 sequence (O15151 2-185): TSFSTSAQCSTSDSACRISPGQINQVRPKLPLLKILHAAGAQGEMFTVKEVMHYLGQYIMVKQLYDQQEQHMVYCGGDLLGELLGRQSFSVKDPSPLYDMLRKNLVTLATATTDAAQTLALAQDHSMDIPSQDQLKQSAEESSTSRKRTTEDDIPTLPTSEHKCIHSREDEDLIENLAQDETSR

[3] = tested on: nuclear MDM2 in SJSA-1 cells; assay: MDM2 immunofluorescence; assay type: cell-based; settings: 4 hours

MDM2, sequence (Q00987 2-188): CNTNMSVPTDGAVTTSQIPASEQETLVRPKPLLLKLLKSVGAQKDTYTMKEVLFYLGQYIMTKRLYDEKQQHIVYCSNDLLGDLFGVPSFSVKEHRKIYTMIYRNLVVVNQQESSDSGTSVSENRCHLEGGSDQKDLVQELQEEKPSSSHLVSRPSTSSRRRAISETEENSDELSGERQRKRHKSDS

Question: For `COc1cc2c(cc1OC(C)C)[C@H](c1ccc(Cl)cc1)N(c1ccc(N(C)C[C@H]3CC[C@H](N4CCN(C)C(=O)C4)CC3)cc1)C(=O)C2` [CGM097], which GI50 (SJSA-1 cells [1]) is on record?
Answer: ~1000 nM

Question: With `CC(=O)N[C@@H](CSSC[C@H](N)C(=O)NCCOCCOCC(=O)NCCOCCOCC(=O)N[C@H]1CCCCNC(=O)CC[C@@H](C(N)=O)NC(=O)[C@H](CCCNC(=N)N)NC(=O)[C@@H](CCCNC(=N)N)NC(=O)[C@H](CCCNC(=N)N)NC(=O)[C@@H](CCCNC(=N)N)NC(=O)[C@H](CCCNC(=N)N)NC(=O)[C@@H](CCCNC(=N)N)NC(=O)[C@H](CCCNC(=N)N)NC(=O)[C@@H](CCCNC(=N)N)NC(=O)[C@H](CCCNC(=N)N)NC(=O)[C@@H](CCCNC(=N)N)NC1=O)C(=O)NCCCC[C@H](NC(=O)CNC(=O)[C@@H]1CSCC(=O)N[C@@H](Cc2ccccc2)C(=O)N[C@@H](CO)C(=O)N[C@@H](CC(=O)O)C(=O)N(C)[C@@H](CO)C(=O)N[C@@H](CO)C(=O)N[C@@H](CO)C(=O)N[C@@H](C(C)C)C(=O)N2CCC[C@H]2C(=O)N[C@@H](CC(N)=O)C(=O)N[C@@H](Cc2ccc(-c3ccccc3)cc2)C(=O)N[C@@H](Cc2ccc(-c3ccccc3)cc2)C(=O)N[C@@H](CCCNC(=N)N)C(=O)N[C@@H](CC(N)=O)C(=O)N1)C(N)=O` [CMR19-cR10] as the molecule, how does the growth inhibitory effect (SW-480 cells) read?
Answer: no growth inhibition

Question: Which results are given for `CC(C)[C@@H]1NC(=O)[C@H](CO)NC(=O)[C@H](CO)NC(=O)[C@H](CO)N(C)C(=O)[C@H](CC(=O)O)NC(=O)[C@H](CO)NC(=O)[C@H](Cc2ccccc2)NC(=O)CSC[C@@H](C(=O)NCC(N)=O)NC(=O)[C@H](CC(N)=O)NC(=O)[C@H](CCCNC(=N)N)NC(=O)[C@H](Cc2ccc(-c3ccccc3)cc2)NC(=O)[C@H](Cc2ccc(-c3ccccc3)cc2)NC(=O)[C@H](CC(N)=O)NC(=O)[C@@H]2CCCN2C1=O` [CMR19] ({CH2CO}-FSD[NMeS]SSVPN[Bip][Bip]RNCG-NH2; thioether N-14)?
Answer: IC50 (MDM2): 0.18 nM; Ki (MDM2): 0.15 nM; cytotoxic response on SJSA-1 cells (SJSA-1 cells [2]): did not observe any cytotoxic response; loss in affinity for MDM4 versus MDM2 (MDM4): more than thousand fold loss in affinity

Question: Which “concentration-dependent enrichment of nuclear MDM2 (quantified fluorescence)” value ([3]; 0.4-10 µM) does the source give for `CC(C)[C@@H]1NC(=O)[C@H](CO)NC(=O)[C@H](CO)NC(=O)[C@H](CO)N(C)C(=O)[C@H](CC(=O)O)NC(=O)[C@H](CO)NC(=O)[C@H](Cc2ccccc2)NC(=O)CSC[C@@H](C(=O)NCC(N)=O)NC(=O)[C@H](CC(N)=O)NC(=O)[C@H](CCCNC(=N)N)NC(=O)[C@H](C)NC(=O)[C@H](Cc2ccc(-c3ccccc3)cc2)NC(=O)[C@H](CC(N)=O)NC(=O)[C@@H]2CCCN2C1=O` [MMS95] ({CH2CO}-FSD[NMeS]SSVPN[Bip]ARNCG-NH2; thioether N-14) here?
Answer: does not

Question: What about the “enrichment of MDM2 in the nuclei compared to the DMSO control” value ([3]; 37 °C, immunofluorescence) of the same molecule?
Answer: did not result in increased nuclear staining

Question: And the IC50 (MDM2)?
Answer: > 10000 nM

Question: And the “binding to MDM2 in the TR-FRET assay” value (MDM2)?
Answer: no binding
